# Laboratory results: ChEMBL document CHEMBL3232906, “2-Amino-3-(phenylsulfanyl)norbornane-2-carboxylate: an appealing scaffold for the design of Rac1-Tiam1 protein-protein interaction inhibitors” (J Med Chem, 2014)
# Active and inactive are the calls of the source. No cut-off for these calls is given here.
# Target: T1, Ras-related C3 botulinum toxin substrate 1/T-lymphoma invasion and metastasis-inducing protein 1 (Homo sapiens, UniProt P63000+Q13009)
# Assay: Inhibition of Rac1-Tiam1 interaction in human smooth muscle cells assessed as reduction of PDGF-BB stimulated GTP bound Rac1 level at 10 uM preincubated for 4 hrs followed by PDGF-BB stimulation measured after 2 mins by G-LISA assay relative to control
# Assay type: cell-based
# Outline: (§1)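 Cultured human aortic SMCs seeded at 2 × 10^5/35 mm dish in DMEM + 10% FCS, switched after 24 h to 0.4% FCS for 48 h. Compounds (DMSO stocks) added at 10 μM final for 4 h, then PDGF-BB 20 ng/mL for 2 min. Lysates analysed by G-LISA (RBD-coated plate, antibody/HRP detection) for Rac1–GTP or RhoA–GTP. Mean ± SD of triplicates.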
row,SMILES,inhibition
1,CCOC(=O)[C@]1(N)[C@@H]2C[C@@H](C[C@H]2c2cccc(Nc3ccc(N)cc3)c2)[C@@H]1Sc1ccccc1 (relative stereo),75%
2,CCOC(=O)[C@]1(N)[C@@H]2C[C@@H]([C@@H](c3cccc(Nc4ccc(N)cc4)c3)C2)[C@H]1Sc1ccccc1 (relative stereo),Active
3,CCOC(=O)[C@]1(N)[C@@H]2C[C@@H](C[C@H]2c2cccc(Nc3ccc(N)cc3)c2)[C@H]1Sc1ccccc1 (relative stereo),Active
4,CCOC(=O)[C@]1(N)[C@@H]2C[C@@H]([C@@H](c3cccc(Nc4ccc(N)cc4)c3)C2)[C@@H]1Sc1ccccc1 (relative stereo),Active
5,CCOC(=O)[C@@]1(N)[C@@H]2C[C@@H]([C@@H](c3cccc(Nc4ccc(N)cc4)c3)C2)[C@@H]1Sc1ccccc1 (relative stereo),Active
6,CCOC(=O)[C@@]1(N)[C@@H]2C[C@@H](C[C@H]2c2cccc(Nc3ccc(N)cc3)c2)[C@@H]1Sc1ccccc1 (relative stereo),Active

# Target: Transforming protein RhoA (Homo sapiens) (UniProt P61586)
# Sequence (P61586 whole entry): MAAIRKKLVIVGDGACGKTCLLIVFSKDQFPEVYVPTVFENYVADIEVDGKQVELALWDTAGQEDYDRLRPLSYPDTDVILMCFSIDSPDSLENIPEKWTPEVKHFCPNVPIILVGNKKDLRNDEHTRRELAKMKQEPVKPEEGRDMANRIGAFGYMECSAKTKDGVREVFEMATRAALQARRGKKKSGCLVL
# Assay: Activation of RhoA in human smooth muscle cells assessed as PDGF-BB stimulated GTP bound protein level at 10 uM preincubated for 4 hrs followed by PDGF-BB stimulation measured after 2 mins by G-LISA assay
# Assay type: cell-based
# Outline: as §1
row,SMILES,Activity
1,CCOC(=O)[C@]1(N)[C@@H]2C[C@@H](C[C@H]2c2cccc(Nc3ccc(N)cc3)c2)[C@@H]1Sc1ccccc1 (relative stereo),Active
2,CCOC(=O)[C@]1(N)[C@@H]2C[C@@H]([C@@H](c3cccc(Nc4ccc(N)cc4)c3)C2)[C@H]1Sc1ccccc1 (relative stereo),Active
3,CCOC(=O)[C@]1(N)[C@@H]2C[C@@H](C[C@H]2c2cccc(Nc3ccc(N)cc3)c2)[C@H]1Sc1ccccc1 (relative stereo),Active
4,CCOC(=O)[C@]1(N)[C@@H]2C[C@@H]([C@@H](c3cccc(Nc4ccc(N)cc4)c3)C2)[C@@H]1Sc1ccccc1 (relative stereo),Active
5,CCOC(=O)[C@@]1(N)[C@@H]2C[C@@H]([C@@H](c3cccc(Nc4ccc(N)cc4)c3)C2)[C@@H]1Sc1ccccc1 (relative stereo),Active
6,CCOC(=O)[C@@]1(N)[C@@H]2C[C@@H](C[C@H]2c2cccc(Nc3ccc(N)cc3)c2)[C@@H]1Sc1ccccc1 (relative stereo),Active

# Target: T1, Ras-related C3 botulinum toxin substrate 1/T-lymphoma invasion and metastasis-inducing protein 1
# Assay: Inhibition of Rac1-Tiam1 interaction in human smooth muscle cells assessed as reduction of PDGF-BB stimulated GTP bound Rac1 level preincubated for 4 hrs followed by PDGF-BB stimulation measured after 2 mins by G-LISA assay
# Assay type: cell-based
# Outline: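 SMCs serum-starved (0.4% FCS, 48 h) after seeding at 2 × 10^5/35 mm dish, treated 4 h with compound at 1, 2.5, 5 and 10 μM final, then stimulated with PDGF-BB 20 ng/mL for 2 min. Rac1–GTP in lysates read by G-LISA (Rac1-RBD plate, primary antibody plus HRP secondary). IC50 from concentration–response; triplicates, mean ± SD.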
SMILES,IC50,inhibition
CCOC(=O)[C@]1(N)[C@@H]2C[C@@H](C[C@H]2c2cccc(Nc3ccc(N)cc3)c2)[C@@H]1Sc1ccccc1 (relative stereo),2500 nM,Dose-dependent effect

# Organism: Homo sapiens
# Assay: Antimigratory activity against human smooth muscle cells assessed as inhibition of PDGF-BB-induced cell motility at 10 uM measured for 16 hrs by video microscopic analysis
# Assay type: functional, cell-based
# Outline: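 SMCs seeded at 2 × 10^4 per well of 24-well tray in DMEM + 10% FCS, moved to 0.4% FCS for 48 h. Compound added at 10 μM final together with PDGF-BB 20 ng/mL. Time-lapse video microscopy at 37 °C for 16 h; cells manually tracked and distance covered measured for 10 cells per condition from three independent experiments, mean ± SD.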
row,SMILES,inhibition
1,CCOC(=O)[C@]1(N)[C@@H]2C[C@@H](C[C@H]2c2cccc(Nc3ccc(N)cc3)c2)[C@@H]1Sc1ccccc1 (relative stereo),Active
